Compounds with a hit are over-represented: about 2.8% of the library has one in this group of screens.
Mcl1-Noxa inh = Mcl-1/Noxa binding inhibitors, primary screen, biochemical, TR-FRET, 1536-well; Induced myeloid leukemia cell differentiation protein Mcl-1 (Homo sapiens), Q07820; TR-FRET Mcl-1/Noxa peptide binding, 2 h; inhibition, % at 21.7 µM; 220,000 tested, 1.5% active; AID 1022, 2008;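 active = compounds that cut the protein-peptide binding signal by more than 50% relative to plate controls in a single-dose test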;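 note: His-tagged Mcl-1 with rhodamine Noxa BH3 peptide and terbium anti-His antibody; 0% = Mcl-1 plus Noxa peptide wells and 100% = peptide-only wells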
Target sequence (Q07820 whole entry, looked up): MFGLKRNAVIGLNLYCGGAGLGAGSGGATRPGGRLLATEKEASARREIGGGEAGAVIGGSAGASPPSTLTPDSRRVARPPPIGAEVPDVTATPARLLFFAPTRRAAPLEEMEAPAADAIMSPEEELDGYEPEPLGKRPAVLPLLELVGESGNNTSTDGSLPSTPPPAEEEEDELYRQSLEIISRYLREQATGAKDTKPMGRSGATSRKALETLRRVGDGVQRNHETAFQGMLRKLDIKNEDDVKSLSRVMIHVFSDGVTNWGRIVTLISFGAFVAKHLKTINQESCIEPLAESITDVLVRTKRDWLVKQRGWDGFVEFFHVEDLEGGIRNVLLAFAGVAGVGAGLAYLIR
Mcl1-Bid inh = Mcl-1/Bid binding inhibitors, primary screen, biochemical, TR-FRET, 1536-well; Induced myeloid leukemia cell differentiation protein Mcl-1 (Homo sapiens), Q07820; TR-FRET Mcl-1/Bid-Dy647 peptide binding; inhibition, % at 21.7 µM; 220,000 tested, 0.97% active;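 active = compounds that cut the binding signal by more than half at the single screening dose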;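 note: His-tagged Mcl-1 with europium anti-His antibody binding Bid BH3 peptide; 0% = Mcl-1 plus peptide wells and 100% = peptide-only wells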
Bim-Mcl-1 = inhibitors of Bim peptide binding to Mcl-1, primary screen, biochemical, bead-based flow cytometry, multiplex. Induced myeloid leukemia cell differentiation protein Mcl-1 (Homo sapiens), Q07820. 190,000 tested, 0.1% active. inhibition, % at 10 µM. AID 1009, 2008. Bim peptide-Mcl-1 binding; in the data active = inhibition above about 40%;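 note: 0% = no compound tracer wells and 100% = peptide blocker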
Biofilm kill mix = clotrimazole potentiators killing C. albicans biofilm, primary screen, 4-compound mixtures; C. albicans biofilm persisters + clotrimazole, fluorescence viability; primary screen in compound mixtures of four per well; inhibition, % at 7.6 µM; 120,000 tested, 0.02% active;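 active = inhibition above 30.3% in the primary screen of four-compound pools, then above 30% when the compound was retested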;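 note: compounds exposed to preformed 24 h biofilms for 48 h; 0% = untreated biofilm control and 100% = clotrimazole plus chlorhexidine kill blank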
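Test system: C. albicans biofilms. Buffer or medium: RPMI/MOPS medium, pH 7.0. Timing: 48 h compound exposure at 37 °C. Technique: Alamar Blue fluorescence. Evaluation: percent inhibition of biofilm viability.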
m-calpain inh = inhibitors of pig calpain II, primary screen, biochemical, fluorogenic peptide substrate, 1536-well; inhibition, % at 16 µM; AID 1236, 2008; purified calpain II, 30 min; 220,000 tested, 0.37% active;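 active = inhibition above about 50%, limit read from the data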
Arbovirus anti = antivirals against arbovirus infection, primary screen, cell-based, full library, 10K replicate subset. arbovirus infection cell-based antiviral screen. inhibition, % at 10 µM. 200,000 tested, 0.37% active. AID 1251, 2008; in the data active = inhibition above about 30%
* = called active by the depositor; i = inactive; / = no result given.

SMILES	Mcl1-Noxa inh	Mcl1-Bid inh	Bim-Mcl-1	Biofilm kill mix	m-calpain inh	Arbovirus anti
O=C(Nc1ccccc1)c1ccc2ccccc2n1	5.2	-4.2	-1.0	16.4	28.5	8.4
O=C(CN1CCCCCC1)N/N=C/c1cccs1	6.4	-4.4	-5.0	/	15.4	46.1*
CC(C)n1c(Nn2cnnc2)nc2ccccc21	102.6*	-45.8	2.0	/	-29.8	-0.4
CC(C)(C)C1=CC=C(C(C)(C)C)C(=O)C1=O	88.8*	16.7	/	13.7	28.0	/
CC(C)Cn1ccc(=O)n(CC(C)C)c1=O	-4.6	55.3*	-10.0	1.9	13.2	-3.5
NC(=S)Nc1cccc2[nH]ccc12	13.0	-44.8	0.0	-5.1	-1.7	14.1
O=C1c2[nH]nc(-c3ccccc3O)c2C(c2ccc(F)cc2)N1CC1CCCO1 (stereo not drawn)	19.9	5.3	-1.0	/	-18.8	32.9*
Cn1c(=O)oc2cc(S(=O)(=O)N3CCCC(C(=O)NCc4ccc5c(c4)OCO5)C3)ccc21 (stereo not drawn)	20.9	52.6*	0.0	/	-32.4	-9.4
CC(=O)N1/C(=C/c2ccc(N(C)C)cc2)C(=O)c2ccccc21	36.8	-5.6	-1.0	0.1	-18.4	-33.6
C=CCN1C(=O)/C(=C2/Sc3ccc(OC)cc3N2C)SC1=Nc1ccccc1	-1.1	-30.6	-4.0	20.1	-54.7	-7.8
O=C(O)c1ccc(COc2ccc3ccccc3c2/C=C2/NC(=O)N(Cc3ccc(F)cc3)C2=O)cc1	16.6	-21.5	0.0	0.0	-65.5	47.7*
CC1=NOC(=O)/C1=C\c1ccc(-c2cc(Cl)ccc2Cl)o1	53.3*	40.6	-3.0	/	7.5	-42.2
CC(C)n1c(=S)[nH]c2c1c(=O)[nH]c(=O)n2C	54.4*	-39.4	-3.0	/	14.8	1.2
CCCCn1c(N)c(N(CCOC)C(=O)CN2c3ccccc3CC2C)c(=O)[nH]c1=O (stereo not drawn)	14.1	-45.7	-2.0	12.4	18.7	14.6
COc1cc(C2Nc3cccc4cccc(c34)N2)ccc1OC(C)=O	69.3*	-0.9	12.0	/	-242.5	-1.4
Cc1cccc(OCC(=O)N(C)CCc2ccccn2)c1	12.1	57.5*	0.0	/	-5.0	4.1
CS(=O)(=O)c1ccc2nc(NC(=O)c3cccc(NS(=O)(=O)c4ccc(F)c(F)c4)c3)sc2c1	-27.2	15.7	-3.0	8.9	-58.5	64.7*
Cc1nc(S/C(C(=O)O)=C2/C(=O)Nc3ccccc32)n[nH]1	47.4	-7.4	/	11.5	-4.7	/
Cc1ccc(-c2nn(C)c(=O)c3ccccc23)cc1CNC(=O)NC1CCCCC1	-5.6	-2.3	/	11.5	-62.4	/
COc1ccc(Sc2nc(-c3ccccc3)ncc2C(=O)O)cc1	8.1	-11.6	1.0	7.5	4.0	6.9
COc1cc(SC)ccc1C(=O)N1CCN(c2ccccc2)CC1	82.3*	-43.7	0.0	10.4	14.0	-4.8
NC(=O)C1CCN(C2=C(NS(=O)(=O)c3ccccc3)C(=O)c3ccccc3C2=O)CC1	-1.0	-19.3	/	15.9	1.5	/
CC(C)Oc1cccc(C(=O)NC(=S)Nc2ccccc2)c1	6.5	-21.6	-10.0	-1.4	18.6	35.9*
CCOc1ccc(NC(=O)NC(=O)N(C(C)C)S(C)(=O)=O)cc1	7.9	-25.1	-1.0	19.8	10.7	-1.9
CN(C)c1ccc(NC(=O)c2sc(SCC(=O)Nc3nccs3)nc2N)cc1	66.0*	-29.1	-5.0	/	-21.7	1.8
SMILES	Mcl1-Noxa inh	Mcl1-Bid inh	Bim-Mcl-1	Biofilm kill mix	m-calpain inh	Arbovirus anti
CC1CCC(C(C)C)C(OC(=O)Cn2c(-c3ccc(Br)cc3)[n+](C)c3ccccc32)C1 (stereo not drawn)	8.8	-22.3	1.0	11.2	-29.0	-33.1
Cc1cc(=O)oc2cc(OCC3CC(c4ccc(Cl)cc4)=NO3)ccc12 (stereo not drawn)	-26.1	18.9	0.0	/	-178.6	-14.4
O=C(NCCO)c1ccc(Cl)c(Cl)c1	13.5	-6.8	0.0	/	11.3	8.8
FC(F)(F)c1cccc(Oc2ccc3c(C(F)(F)F)cc(C(F)(F)F)nc3n2)c1	-67.9	-112.8	-2.0	/	-90.1	50.6*
Cc1ccccc1Nc1nc(-c2cccnc2)nc2ccccc12	10.9	-6.4	0.0	13.4	19.9	-4.9
CC1(c2ccc(Cl)cc2)NC(=O)CS1 (stereo not drawn)	-4.8	-9.7	0.0	15.3	15.2	-15.5
COc1ccc(OC)c(Nc2ccc(Nc3cc(OC)ccc3OC)nn2)c1	54.1*	-33.8	-7.0	9.0	-5.9	2.2
C=C1C(=O)[C@@]23[C@H](O)C[C@@H]4C(C)(C)CC[C@H](O)[C@]4(C)[C@@H]2C[C@H](O)[C@@H]1[C@H]3O	41.1	79.9*	-2.0	6.0	-17.2	-24.2
COc1ccc(OC)c(S(=O)(=O)Nc2ccc(Oc3ccccc3)cc2)c1	4.7	11.4	-6.0	/	28.0	1.6
O=C(CS(=O)(=O)c1c[nH]c2ccccc12)N1CCCCCC1	-10.8	-18.5	-1.0	11.8	32.1	21.0
Cc1cc(N/N=C/c2ccc(O)c(C)c2O)nc(-c2ccccc2O)n1	89.2*	74.6*	-2.0	11.6	-52.3	-35.7
O=C(Nc1ccc([N+](=O)[O-])cc1)Nc1ccc(OC(F)F)c(Cl)c1	52.1*	6.3	-3.0	18.9	28.7	-0.1
O=C(Nc1ccc(OC(F)F)c(Cl)c1)Nc1ccc2c(c1)OCO2	20.8	0.8	-5.0	/	21.0	-35.9
COc1ccccc1NC(=O)CSc1nnc(C2CCCCC2)n1-c1ccccc1	6.0	-12.5	/	10.6	13.5	/
O=C(NCCc1ccccc1)c1ccc(=O)oc1	6.4	-28.2	-2.0	/	34.1	-3.2
CCn1c(-c2cc(-c3cc(C)ccc3C)nc3ccccc23)n[nH]c1=S	44.1	42.6	-2.0	-5.1	-20.7	5.7
O=C(Nc1ccccc1Cl)c1cnccn1	83.2*	-23.4	1.0	/	-57.6	5.8
COCCn1c(SCc2ccccc2F)nc2ccccc2c1=O	13.4	18.1	-5.0	6.6	51.0*	15.0
Cc1c(Cc2ccccc2)c(=O)oc2c(O)c(O)ccc12	88.1*	-4.5	-2.0	8.5	-5.5	-2.3
CC1CC1C(=O)Nc1nc(-c2ccc(Cl)s2)cs1 (stereo not drawn)	13.0	-14.5	2.0	16.0	0.9	44.4*
